Hit rate of the full screen: of about 20,000 compounds, about 10 (0.05%) were called active. Rule as the data show it: active = inhibition above about 40%; inactive = the rest. The full list was thinned out, with actives kept by preference. Where a SMILES comes first, the peptide text is derived from it. [ ]: non-standard residue; d: D form. ξ: configuration not given here. ξV = CC(C)C(N)C(=O)O
experiment: growth inhibitors of wild type E. coli, primary screen, strain BW25113 wild type, absorbance readout (AID 552); settings: OD600, at 10 µM, active compounds read high;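 also: bacteria exposed to compound for 20 hours at 37 °C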
Method in brief: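 System: bacterial strain in a whole-cell growth screen; medium: LB broth with 50 µg/mL kanamycin; detection: absorbance at 615 nm; schedule: 20 h exposure, 37 °C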

inhibition, inactive:
COc1ccc(-c2noc(COc3ccc(Cl)c(C)c3)n2)cc1 15.8%, O=C(OCC(O)C(O)COC(=O)c1ccccc1)c1ccccc1 (stereo not given) -18.9%, CC(=NCc1ccc2c(c1)OCO2)C1=C(O)c2ccccc2C1=O 5.88%, CC(=O)Nc1ccc(S(=O)(=O)Nc2cccc(NC(=O)C(C)(C)C)c2)cc1 -16.1%, CCS(=O)(=O)NCCc1ccc(OC)c(OC)c1 -17.9%, CCCCSc1nnc(-c2ccc(NC(=O)CC)cc2)n1C -21.9%, COCCCNC(=O)CSc1nc2ccc(N3CCOCC3)cc2c(=O)n1CCc1ccccc1 1.57%, COc1ccc(OC)c(S(=O)(=O)Nc2ccccc2F)c1 -13.8%, CC1CCCC(N2CCN(C(=O)c3ccc(F)cc3)CC2)C1 (stereo not given) 8.12%, CC(=O)Nc1ccc(S(=O)(=O)Nc2nc3n(n2)C(c2ccccc2)CC(=O)N3)cc1 (stereo not given) -1.04%, CC(=O)NC(C(=O)NCC(N)=O)C(C)C (stereo not given) (Ac-[ξV]-Gly-NH2) 7.41%, O=C(Nc1ccccc1)N(Cc1cccnc1)Cc1ccco1 -3.67%, COc1ccc2c(CC(=O)Nc3nnc(C4CC4)s3)coc2c1 -3.61%, O=C1CSC(c2cccc(F)c2)N1c1ccccc1F (stereo not given) 6.64%, CN1C(C)(C)CC(NC(=O)CCC(=O)NC2CC(C)(C)N(C)C(C)(C)C2)CC1(C)C -21%, COc1ccc(-c2nc(SCC(=O)N3CCOCC3)n[nH]2)cc1 -14%, CCC1=C(C(=O)OC)C(c2cc(OC)ccc2OC)C(C#N)=C(N)O1 (stereo not given) -1.96%, CCOC(=O)c1cc(NC(=O)c2cccnc2)cc(C(=O)OCC)c1 -7.79%, NC(=O)CSc1oc(-c2cccs2)nc1S(=O)(=O)c1ccccc1 -19.6%, Cc1cc2c(cc1C)NC(c1ccccn1)C1=C(CC(C)(C)CC1=O)N2 (stereo not given) -18.9%, CC(=O)NC1CC2CCCC(C1)N2CC(=O)Nc1ccccc1 (stereo not given) 6.86%, Cc1ccc(S(=O)(=O)NCc2nc3ccccc3c(=O)n2N)cc1 -21.5%, Cc1cc(C(=O)NCCCc2ccccc2)no1 -3.97%, Cc1ccc(C)c(S(=O)(=O)N2CC(=O)Nc3ccccc32)c1 -14.8%, COCCn1c(C)cc(C(=O)CSc2ncnc3sc4c(c23)CCC4)c1C 2.06%, Cc1ccc(-c2noc(CSc3nnc(-c4ccccc4)n3C)n2)cc1 13.8%, Cc1cc(=O)n(C)c(=O)n1CCCNc1ccccc1 8.62%, CCc1ccc(CCC(=O)Nc2ccc(S(N)(=O)=O)cc2)o1 -21.2%, COc1ccc(CC(NC(C)=O)C(=O)NC2CCN(C(=O)Nc3ccc(C#N)cc3)CC2)cc1OC (stereo not given) -1.03%, CC1(C)C(=O)Nc2ccccc2N1C(=O)COC(=O)Cn1cnc2ccccc2c1=O -1.7%, CCOC(=O)C1CCN(C(=O)Cn2cc(C#N)c3ccccc32)CC1 6.78%, CCOC(=O)c1ccc(NC(=O)CSc2nnc(COc3ccccc3OC)n2C)cc1 -14.8%, CCC(Oc1ccccc1)C(=O)NCc1cccnc1 (stereo not given) -21.9%, O=C(Cc1nn[nH]n1)NCCC1=CCCCC1 17.3%, Cc1noc(C)c1CSc1nc2cc(S(=O)(=O)N3CCOCC3)ccc2o1 -3.26%, COc1ccccc1-c1nc(C(F)(F)F)c(OC)o1 -5.84%, CCCOc1ccccc1-c1nc(SCCC(=O)O)n[nH]1 -18.4%, COc1ccc(-c2cc3ccc(OCc4nn[nH]n4)cc3oc2=O)cc1 -2.44%, CCCOc1ccc(NC(=O)C2CCCNC2=O)cc1 (stereo not given) -30.8%, O=C(c1ccco1)N1CCN(C(=O)C2CC(c3ccc(F)cc3)=NO2)CC1 (stereo not given) 9.27%, O=C1C2(c3ccccc3)CN(CCCO)CC1(c1ccccc1)CN(CCCO)C2 -16.6%, CC(C)C[C@H](NC(=O)[C@@H]1O[C@H]1C(=O)O)C(=O)NCCCCN=C(N)N -3.4%, COC(=O)C(C)Sc1nc2c(c(=O)n(C)c(=O)n2C)n1Cc1cccc(C)c1 (stereo not given) 8.4%, Cc1noc(C)c1C(=O)NC(C)c1ccc2c(c1)OCO2 (stereo not given) -22.5%, CCOC(=O)c1c(C)oc2ccc(OCC(=O)N(CC)CC)cc12 -3.67%, Cc1ccc(S(=O)(=O)N(C)CC(=O)NC2CCCC2)cc1 -2.1%, O=C(CS(=O)(=O)c1cn(Cc2ccc(Cl)cc2)c2ccccc12)N1CCOCC1 -0.05%, CS(=O)(=O)N(Cc1nc2sc3c(c2c(=O)[nH]1)CCCC3)C1CCCCC1 9.07%, Cc1cc(NC(=O)CN2CCC(O)(c3cccc(F)c3)CC2)no1 -0.42%, CN(C)CCNC(CC(=O)Nc1ccc(Cl)c(Cl)c1)C(=O)O (stereo not given) -14.6%, Cc1ccc(SCCN2C(=O)NC(C)(C)C2=O)cc1 4.35%, CCC(=O)Nc1nc(OC)cc(OC)n1 -16.5%, Cc1cc(C)nc(SCc2nnc(SCC(=O)Nc3ncc(C)s3)n2Cc2ccco2)n1 -3.82%, O=C(O)C1CC=C(Cl)CC1C(=O)NCc1ccccc1 (stereo not given) -2.5%, Cn1c(=O)c2c(ncn2CC(=O)N2CCN(c3ccccc3)CC2)n(C)c1=O 0.27%, COc1ccc(CC(=O)Nc2c3c(nn2-c2cccc(Cl)c2)CS(=O)C3)cc1 (stereo not given) 13.4%, C/C(=C(\C#N)C(=O)NCCCN1CCOCC1)N(C)C 2.5%, Cc1cc(NC(=O)Cn2nc(C(F)(F)F)c3c2CCCC3)no1 -16.9%, CCN(CC)S(=O)(=O)c1ccc(NC(=O)CN(c2cccc(F)c2)S(C)(=O)=O)cc1 -6.94%, CC(C)n1c(NCc2c[nH]c3ccccc23)nc2ccccc21 18.1%

From PubChem BioAssay AID552 (SRMLSC, 2006)
